The target in data set [1] is T1, Tyrosine-protein phosphatase non-receptor type 5 (Homo sapiens, UniProt P54829).
T1 sequence (P54829 whole entry): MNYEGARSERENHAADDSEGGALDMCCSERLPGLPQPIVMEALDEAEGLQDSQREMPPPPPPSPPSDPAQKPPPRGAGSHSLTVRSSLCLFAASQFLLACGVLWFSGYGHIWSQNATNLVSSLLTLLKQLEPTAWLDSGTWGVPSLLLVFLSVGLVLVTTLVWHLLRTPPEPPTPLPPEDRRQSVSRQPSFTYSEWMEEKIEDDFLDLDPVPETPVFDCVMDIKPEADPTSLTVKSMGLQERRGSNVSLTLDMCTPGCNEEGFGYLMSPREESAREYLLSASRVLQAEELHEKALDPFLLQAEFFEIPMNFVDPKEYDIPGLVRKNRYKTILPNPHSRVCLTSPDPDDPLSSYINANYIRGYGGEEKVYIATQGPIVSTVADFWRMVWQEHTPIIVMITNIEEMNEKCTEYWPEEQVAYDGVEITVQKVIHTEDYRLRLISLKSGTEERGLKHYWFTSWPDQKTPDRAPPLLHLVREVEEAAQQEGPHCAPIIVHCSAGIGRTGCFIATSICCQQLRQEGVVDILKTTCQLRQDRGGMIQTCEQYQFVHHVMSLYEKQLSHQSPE
The experiment in a line: Inhibition of human STEP using pNPP as substrate after 5 mins by spectrophotometric plate reader analysis.

The target in data set [2] is Receptor-type tyrosine-protein phosphatase F (Homo sapiens, UniProt P10586). The experiment in a line: Inhibition of human LAR using pNPP as substrate after 5 mins by spectrophotometric plate reader analysis. Summed up:
(§1)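 Enzyme preincubated 5 min at 27 °C with serially diluted inhibitor (from DMSO) in imidazole/NaCl buffer pH 7.0 with 0.01% Triton X-100 and 5 mM DTT. Started with pNPP (500 μM in assay) and read at 405 nm for 20 min. The pNPP KM was measured for each enzyme. Ki from nonlinear regression of substrate–velocity curves at several inhibitor levels; at least duplicate.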

Data set [3] is filed under the species Homo sapiens. The experiment in a line: Selectivity ratio of Ki for human LAR to Ki for human STEP. In short, it runs like this:
(§2)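 STEP, CD45, LAR and TC-PTP used pNPP (500 μM) in imidazole/NaCl pH 7.0 with Triton X-100, read at 405 nm for 20 min. MKP5 used DiFMUP in Tris-HCl pH 8.0. The enzyme's own pNPP KM was used in analysis; ratio of the Ki values.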

For data set [4], the species on record is Homo sapiens. The data set can be described thus: Selectivity ratio of Ki for human TC-PTP to Ki for human STEP. In short, it runs like this:
as §2

Data set [5] has as its target T2, Dual specificity protein phosphatase 10 (Homo sapiens, UniProt Q9Y6W6).
T2 sequence (Q9Y6W6 whole entry): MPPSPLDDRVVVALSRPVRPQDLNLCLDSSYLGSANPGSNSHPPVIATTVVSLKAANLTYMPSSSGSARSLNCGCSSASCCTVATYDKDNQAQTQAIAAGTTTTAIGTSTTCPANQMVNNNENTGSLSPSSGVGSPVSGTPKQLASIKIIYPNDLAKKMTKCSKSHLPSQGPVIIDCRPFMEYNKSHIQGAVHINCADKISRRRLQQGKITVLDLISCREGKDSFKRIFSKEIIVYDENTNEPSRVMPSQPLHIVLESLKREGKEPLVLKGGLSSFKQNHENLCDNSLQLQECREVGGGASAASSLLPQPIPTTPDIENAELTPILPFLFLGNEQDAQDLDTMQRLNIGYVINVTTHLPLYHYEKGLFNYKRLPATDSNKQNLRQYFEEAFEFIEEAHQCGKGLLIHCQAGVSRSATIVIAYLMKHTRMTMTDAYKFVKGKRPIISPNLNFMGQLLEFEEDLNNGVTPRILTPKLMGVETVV
The data set can be described thus: Inhibition of human MKP5 using DiFMUP as substrate after 5 mins by spectrophotometric plate reader analysis. In short, it runs like this: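 The […] substrate was DiFMUP. Buffer was Tris-HCl pH 8.0 with Triton X-100 and 5 mM DTT. Inhibitor was preincubated with enzyme for 5 min at 27 °C before adding substrate. Ki from nonlinear regression of initial-rate substrate–velocity data at several inhibitor concentrations; at least duplicate.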

The target in data set [6] is T3, Tyrosine-protein phosphatase non-receptor type 2 (Homo sapiens, UniProt P17706).
T3 sequence (P17706 whole entry): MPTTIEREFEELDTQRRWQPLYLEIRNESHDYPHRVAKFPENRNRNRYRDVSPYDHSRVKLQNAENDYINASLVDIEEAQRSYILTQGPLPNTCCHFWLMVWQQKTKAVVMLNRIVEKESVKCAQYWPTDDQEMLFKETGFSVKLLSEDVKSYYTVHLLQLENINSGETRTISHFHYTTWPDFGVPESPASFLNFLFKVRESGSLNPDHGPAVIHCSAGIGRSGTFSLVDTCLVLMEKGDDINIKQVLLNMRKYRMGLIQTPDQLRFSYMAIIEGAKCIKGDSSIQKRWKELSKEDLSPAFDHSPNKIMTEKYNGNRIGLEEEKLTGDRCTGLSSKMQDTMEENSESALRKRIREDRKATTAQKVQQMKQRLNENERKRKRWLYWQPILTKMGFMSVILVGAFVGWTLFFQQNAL
The experiment in a line: Inhibition of human TC-PTP using pNPP as substrate after 5 mins by spectrophotometric plate reader analysis. Summed up: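 Selectivity assay using the STEP Ki protocol. Enzyme was preincubated 5 min at 27 °C with two- or three-fold inhibitor serial dilutions in DMSO, in imidazole/NaCl buffer at pH 7.0 with 0.01% Triton X-100 and 5 mM DTT. Reaction started with pNPP (500 μM in assay), read continuously at 405 nm for 20 min. Ki came from nonlinear regression of substrate-velocity curves, using this enzyme's pNPP KM; at least duplicate.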

The species entered for data set [7] is Homo sapiens. The experiment in a line: Selectivity ratio of Ki for human CD45 to Ki for human STEP. In short, it runs like this:
as §2

Data set [8] deals with T4, Receptor-type tyrosine-protein phosphatase C (Homo sapiens, UniProt P08575).
T4 sequence (P08575 whole entry): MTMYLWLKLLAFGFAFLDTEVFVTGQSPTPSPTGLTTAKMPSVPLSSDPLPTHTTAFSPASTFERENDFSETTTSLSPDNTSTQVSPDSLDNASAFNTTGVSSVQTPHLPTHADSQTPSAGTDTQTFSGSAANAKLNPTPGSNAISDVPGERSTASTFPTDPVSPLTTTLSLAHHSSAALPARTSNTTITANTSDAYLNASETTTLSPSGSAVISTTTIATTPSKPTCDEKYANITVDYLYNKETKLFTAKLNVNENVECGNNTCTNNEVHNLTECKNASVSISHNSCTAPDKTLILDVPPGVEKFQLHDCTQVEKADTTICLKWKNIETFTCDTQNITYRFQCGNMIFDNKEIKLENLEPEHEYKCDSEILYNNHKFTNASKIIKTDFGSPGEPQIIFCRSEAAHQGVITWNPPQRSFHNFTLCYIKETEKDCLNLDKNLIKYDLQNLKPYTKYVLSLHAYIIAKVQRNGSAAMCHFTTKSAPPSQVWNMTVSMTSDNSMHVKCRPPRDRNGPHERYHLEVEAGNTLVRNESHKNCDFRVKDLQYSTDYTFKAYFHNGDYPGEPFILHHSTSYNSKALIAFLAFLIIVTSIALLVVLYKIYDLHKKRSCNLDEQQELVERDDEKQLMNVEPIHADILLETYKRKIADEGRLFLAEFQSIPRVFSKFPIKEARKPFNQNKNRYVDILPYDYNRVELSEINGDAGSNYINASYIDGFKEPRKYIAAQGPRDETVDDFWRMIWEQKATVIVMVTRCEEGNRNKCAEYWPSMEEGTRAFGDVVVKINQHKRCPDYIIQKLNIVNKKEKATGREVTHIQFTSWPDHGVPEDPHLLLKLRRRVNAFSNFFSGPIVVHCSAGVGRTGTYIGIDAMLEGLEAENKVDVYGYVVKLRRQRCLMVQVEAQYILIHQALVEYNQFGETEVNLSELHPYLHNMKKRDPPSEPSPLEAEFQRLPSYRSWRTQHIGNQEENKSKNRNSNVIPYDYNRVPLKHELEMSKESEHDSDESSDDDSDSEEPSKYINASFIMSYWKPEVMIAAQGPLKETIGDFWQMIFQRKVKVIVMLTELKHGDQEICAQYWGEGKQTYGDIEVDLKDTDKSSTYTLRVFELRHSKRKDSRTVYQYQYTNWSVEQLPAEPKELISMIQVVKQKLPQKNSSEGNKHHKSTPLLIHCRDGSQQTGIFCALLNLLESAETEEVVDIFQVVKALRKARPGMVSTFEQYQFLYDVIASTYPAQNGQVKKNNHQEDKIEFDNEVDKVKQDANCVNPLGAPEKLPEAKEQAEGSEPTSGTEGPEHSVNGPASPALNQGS
The experiment in a line: Inhibition of human CD45 using pNPP as substrate after 5 mins by spectrophotometric plate reader analysis. In short, it runs like this: as §1

Data set [9] is filed under the species Homo sapiens. The data set can be described thus: Selectivity ratio of Ki for human MKP5 to Ki for human STEP. Summed up: as §2
Substrate in data set [10]: O=C(Cc1ccc(OP(=O)(O)O)cc1)Nc1ccccc1
The data set can be described thus: (§3) Activity at human STEP measured for 20 mins by spectrophotometric plate reader analysis. Summed up:
(§4)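 Substrate KM by coupled assay: STEP 100 nM with MESG 400 μM, PNP 1 U/mL, 5 mM DTT in imidazole/NaCl buffer with Triton X-100, pH 7.0; preincubated 3 min at 27 °C, then started with substrate (about 0–3.00 mM in assay, from DMSO). Followed 20 min at 360 nm, 27 °C; KM from Michaelis–Menten fit of initial rates.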

Substrate in data set [11]: COC(=O)[C@H](Cc1ccc(OP(=O)(O)O)cc1)NC(C)=O
The data set is described as §3. Summed up:
as §4

Substrate in data set [12]: CC(C)(C)CC(C)(C)c1ccc(OP(=O)(O)O)cc1
Described as §3. Summed up: as §4

Substrate in data set [13]: O=P(O)(O)Oc1ccc(-c2ccccc2)cc1
The data set is described as §3. In short, it runs like this: as §4

Substrate in data set [14]: CC(Cc1ccccc1)c1ccc(OP(=O)(O)O)cc1
The data set is described as §3. In short, it runs like this: as §4

Substrate in data set [15]: O=P(O)(O)Oc1ccccc1
Described as §3. In short, it runs like this:
as §4

Substrate in data set [16]: O=[N+]([O-])c1ccc(OP(=O)(O)O)cc1
Described as §3. Summed up: as §4

Substrate in data set [17]: O=P(O)(O)Oc1cccc(Nc2ccccc2)c1
Described as §3. Summed up:
as §4

Substrate in data set [18]: O=C(Oc1cccc(OP(=O)(O)O)c1)c1ccccc1
The data set is described as §3. In short, it runs like this:
as §4

Substrate in data set [19]: O=P(O)(O)Oc1cccc(-c2ccccc2)c1
Described as §3. In short, it runs like this: as §4

From ChEMBL document CHEMBL2429849, “Substrate-based fragment identification for the development of selective, nonpeptidic inhibitors of striatal-enriched protein tyrosine phosphatase” (J Med Chem, 2013) come the findings set out here.

Chain of Receptor-type tyrosine-protein phosphatase F (P10586 whole entry): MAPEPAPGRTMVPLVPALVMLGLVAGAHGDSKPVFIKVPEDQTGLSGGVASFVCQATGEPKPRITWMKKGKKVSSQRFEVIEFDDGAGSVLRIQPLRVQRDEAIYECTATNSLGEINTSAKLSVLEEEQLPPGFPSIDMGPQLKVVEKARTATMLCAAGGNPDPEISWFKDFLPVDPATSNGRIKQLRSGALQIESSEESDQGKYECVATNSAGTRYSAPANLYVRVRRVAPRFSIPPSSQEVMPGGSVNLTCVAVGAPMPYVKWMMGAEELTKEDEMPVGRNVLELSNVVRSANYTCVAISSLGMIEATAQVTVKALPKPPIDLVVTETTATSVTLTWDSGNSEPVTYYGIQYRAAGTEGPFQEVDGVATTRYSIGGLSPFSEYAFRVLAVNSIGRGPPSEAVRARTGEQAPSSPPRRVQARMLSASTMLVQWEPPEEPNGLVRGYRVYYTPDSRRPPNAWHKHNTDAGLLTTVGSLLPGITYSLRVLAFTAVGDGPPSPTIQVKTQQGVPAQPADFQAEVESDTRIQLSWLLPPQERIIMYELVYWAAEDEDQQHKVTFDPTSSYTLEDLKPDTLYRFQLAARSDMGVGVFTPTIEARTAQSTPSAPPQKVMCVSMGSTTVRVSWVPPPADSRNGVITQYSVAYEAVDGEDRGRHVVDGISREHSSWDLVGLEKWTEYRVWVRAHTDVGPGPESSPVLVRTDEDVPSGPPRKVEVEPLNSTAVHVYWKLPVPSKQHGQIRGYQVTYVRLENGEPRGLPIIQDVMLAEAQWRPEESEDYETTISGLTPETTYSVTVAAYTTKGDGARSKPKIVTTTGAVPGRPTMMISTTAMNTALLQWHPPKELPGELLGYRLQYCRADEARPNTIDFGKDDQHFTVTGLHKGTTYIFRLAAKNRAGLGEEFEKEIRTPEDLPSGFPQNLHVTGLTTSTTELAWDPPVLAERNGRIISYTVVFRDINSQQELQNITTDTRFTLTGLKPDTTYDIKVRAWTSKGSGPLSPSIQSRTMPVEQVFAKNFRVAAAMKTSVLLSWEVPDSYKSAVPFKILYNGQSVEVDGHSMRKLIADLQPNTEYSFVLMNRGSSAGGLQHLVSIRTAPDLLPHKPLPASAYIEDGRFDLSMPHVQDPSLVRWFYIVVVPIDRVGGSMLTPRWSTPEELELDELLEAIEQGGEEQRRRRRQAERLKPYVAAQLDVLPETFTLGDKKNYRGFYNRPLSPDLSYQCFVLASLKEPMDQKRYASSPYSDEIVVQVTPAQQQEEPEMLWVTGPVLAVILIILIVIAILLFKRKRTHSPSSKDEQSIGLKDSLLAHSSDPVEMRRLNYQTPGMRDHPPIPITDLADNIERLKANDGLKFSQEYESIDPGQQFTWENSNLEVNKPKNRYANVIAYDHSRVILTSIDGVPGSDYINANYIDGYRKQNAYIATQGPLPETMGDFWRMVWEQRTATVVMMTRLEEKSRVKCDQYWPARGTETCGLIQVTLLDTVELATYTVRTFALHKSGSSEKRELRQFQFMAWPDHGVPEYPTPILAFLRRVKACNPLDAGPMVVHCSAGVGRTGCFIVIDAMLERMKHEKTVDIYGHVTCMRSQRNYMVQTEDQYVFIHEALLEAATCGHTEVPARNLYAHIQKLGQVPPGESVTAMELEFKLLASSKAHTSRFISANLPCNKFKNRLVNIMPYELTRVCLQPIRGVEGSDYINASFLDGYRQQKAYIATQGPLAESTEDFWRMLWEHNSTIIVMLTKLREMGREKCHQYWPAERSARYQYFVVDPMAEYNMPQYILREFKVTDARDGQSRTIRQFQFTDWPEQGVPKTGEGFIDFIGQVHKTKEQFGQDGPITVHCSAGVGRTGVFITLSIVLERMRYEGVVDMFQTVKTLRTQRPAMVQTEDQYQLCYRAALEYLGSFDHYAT

A word on the Ki: it is a measure of affinity in units of concentration, obtained from inhibition or displacement. Low values mean tighter binding, high ones weaker binding. With `CS(=O)(=O)Nc1ccccc1-c1ccc(C(F)(F)P(=O)(O)O)cc1`, affinity in data set [1] was put at a Ki of 673 µM.
Same read-out and setting: under `O=P(O)(O)[C@@H](O)c1ccc(-c2cccc([C@@H](O)c3ccc(Cl)c(Cl)c3)c2)cc1` stands 88 µM.
As to `O=P(O)(O)C(F)(F)c1cccc(-c2cccc(C3CCCCC3)c2O)c1`, the Ki in [2] was more than 900 µM; in data set [1], 20 µM; in data set [5], 150 µM; in data set [6], 71 µM; in [8], more than 500 µM. Further, the Ratio Ki is more than 45 in the data set filed under Homo sapiens [3], 3.6 in the data set listed under Homo sapiens [4], more than 25 in the data set listed under Homo sapiens [7] and 7.5 in the data set listed under Homo sapiens [9].
In the case of `O=P(O)(O)[C@@H](O)c1ccc(-c2cccc([C@H](O)c3ccc(Cl)c(Cl)c3)c2)cc1`, in [1], the Ki turned out to be 93 µM. That is a double-digit micromolar value.
The same measure, in the same setting: under `O=P(O)(O)C(F)(F)c1cccc(-c2ccccc2)c1` stands 337 µM; under `O=P(O)(O)C(F)(F)c1ccc(-c2cccc(Nc3ccccc3)c2)cc1`, 112 µM; under `CS(=O)(=O)Nc1cccc(-c2ccc(C(F)(F)P(=O)(O)O)cc2)c1`, 113 µM.
Molecule `O=P(O)(O)C(F)(F)c1ccc(-c2ccccc2)cc1` showed a Ki in data set [1] of 120 µM.

B1: Tyrosine-protein phosphatase non-receptor type 5 (Homo sapiens), P54829 (protein)
chain: T1 sequence (P54829 whole entry)
By Km is commonly meant the substrate concentration at which the rate is half of its maximum. For the molecule B1, the Km in data set [10] was found to be 133 µM; in [11], 378 µM; in data set [12], 260 µM; in [13], 169 µM; in [14], 128 µM; in [15], 2730 µM. The Km in data set [16] stood at 745 µM; in [17], 650 µM; in data set [18], 327 µM; in data set [19], 277 µM.
